The results in this text go back to publication PMC10527666 (Molecular imaging and biology, 2023).

Usually inhibition stands for the share of the control response that was lost under treatment. As usually defined, the Ki is the equilibrium dissociation constant of an inhibitor or competing ligand from its target.

Experiment [1] addresses T1, α-synuclein fibrils (Homo sapiens, UniProt P37840). In words: Compound screening, 1-point inhibition of [^3H]BF2846 binding. The conditions noted are these: read-out: % Inhibition [^3H]BF-2846. An outline of the steps:
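Human α-synuclein (C-terminal intein fusion, expressed in E. coli BL21(DE3), purified, quantified by A280) was fibrillised. Fibrils at 100 nM were incubated with 100 nM test compound and 3 nM [³H]BF2846 in 50 mM Tris-HCl pH 7.4, 1 h at 37 °C, with nonspecific binding defined by 0.5 μM BF2846. Samples were GF/C-filtered and scintillation-counted, in triplicate. Bound radioligand was expressed as % of total binding and tested by one-way ANOVA.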

For experiment [2], the target named is T1, α-synuclein fibrils. In words: Competition binding assay against [^3H]BF2846. The essentials: (§1)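 Fibrils (α-synuclein 50 nM; Aβ42 100 nM) incubated with 3 nM [³H]BF2846 and varying concentrations of test compound in 50 mM Tris-HCl pH 7.4, 1 h at 37 °C. Nonspecific binding was defined with 0.5 μM unlabeled BF2846, and fibril-free filter blanks were run. Samples were GF/C-filtered, washed with 10 mM Tris/150 mM NaCl and scintillation-counted after 12 h, in triplicate. Ki was obtained by nonlinear regression using radioligand Kd.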

A further experiment deals with Aβ42 fibrils (Homo sapiens, UniProt P05067). The experiment can be described thus: Competition binding assay against [^3H]BF2846. An outline of the steps: as §1
Chain of Aβ42 fibrils (P05067 672-713 limits assumed): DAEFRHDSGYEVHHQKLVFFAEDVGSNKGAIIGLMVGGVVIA

For the compound `COc1ccc(C(=O)Nc2cc(-c3ccc(Br)cc3)no2)cc1` [Compound 15, N-(3-(4-bromophenyl)isoxazol-5-yl)-4-methoxybenzamide], the inhibition at 0.1 µM on α-synuclein fibrils [1] amounted to 80%. Also, the Ki amounted to 11 nM on α-synuclein fibrils [2] and 36.1 nM on Aβ42 fibrils.

On to `COc1ccc(C(=O)Nc2cc(-c3ccc(I)cc3)no2)cc1` [Compound 21, N-(3-(4-iodophenyl)isoxazol-5-yl)-4-methoxybenzamide], for which the Ki at α-synuclein fibrils [2] is 3.6 nM.
